Results gathered from unrelated publications.
Protocols differ between the studies behind these lines.
Target: Dual specificity mitogen-activated protein kinase kinase 2 (MAP2K2, Homo sapiens, UniProt P36507)

With `N#CCCc1ccc2c(c1)-c1[nH]c3ccc([N+](=O)[O-])cc3c1CC(=O)N2` the remaining signal was 90.3% (cell-free assay; 0.5 µM).
`Cn1c2c(c3ccc(Cl)c(Cl)c31)C(C#N)C(C)(C)NC2=O` (stereo not shown) gave a ΔTm of -0.5 °C (thermal stability, DSF; 10 µM).
For `N#CC(=C(N)Sc1ccc(N)cc1)c1ccccc1C(F)(F)F`, the remaining signal was 94.5% (cell-free assay; 0.5 µM).
The remaining activity of `CC(C)(O)[C@H]1CC[C@H](Nc2ccc3ncc(-c4cccc(C(F)(F)F)c4)n3n2)CC1` is reported as 101% (enzyme activity, inhibitor; 1 µM).
For `COc1cc(-c2cc(-c3ccc(N4CCNCC4)cc3)cnc2C)cc(OC)c1OC`, the inhibition was 4% (enzyme activity, inhibitor; 0.1 µM).
`CN1CCN(c2cnc3c(C4CCN(C(=O)c5ccc(OC(F)(F)F)cc5N)CC4)ncnc3c2)CC1` gave a remaining binding of 100% (cell-free assay, competition with immobilised ligand; 1 µM).
`FC(F)(F)Oc1cccc(-c2cnc3ccc(-c4ccncc4)nn23)c1` has an activity vs control of 84% (enzyme activity, inhibitor, radiometric; 1 µM).
With `O=C(NCCCC1CCCCC1)c1ccc(CNC(=O)c2cnn(-c3ccccc3)c2C(F)(F)F)cc1` the remaining binding was 93% (cell-free assay, competition with immobilised ligand; 0.1 µM).
With `Cc1sc(C(=O)NC2COC2)cc1-n1cc(NC(=O)Nc2c(F)cccc2Cl)cn1` the remaining activity was 99.5% (enzyme activity, inhibitor; 10 µM).
`FC(F)c1nc2ccccc2n1-c1nc(N2CCOCC2)nc(N2CCOCC2)n1` gave a remaining activity of 95% (enzyme activity, inhibitor; 10 µM).
For `COc1cc(Nc2cnc(C#N)c(O[C@H](C)CN(C)C)n2)ncc1-c1cnn(C)c1`, the remaining activity was 76% (enzyme activity, inhibitor, radiometric; 1 µM).
With `CCN1CCC2(CC1)NC(=O)c1c(c3ccc(Cl)c(Cl)c3n1C)C2C#N` (racemic) the ΔTm was -0.1 °C (thermal stability, DSF; 10 µM).
With `Cc1cc(NC(=O)c2cccc(S(F)(F)(F)(F)F)c2)cc(-n2ccn3nc(-c4cccnc4)cc23)c1` the remaining binding was 93.3% (cell-free assay, competition with immobilised ligand; 1 µM).
`Cc1ccc(C(=O)NCc2ccsc2)cc1C#Cc1cn(C(C)C)c2ncnc(N)c12` has an activity vs control of 81% (enzyme activity, inhibitor; 1 µM).
The remaining binding of `Nc1cnc(N2CCc3cc(S(=O)(=O)Nc4c(F)cc(Cl)cc4F)cc(N4CCCC4=O)c32)nc1` is reported as 92% (cell-free assay, competition with immobilised ligand; 1 µM).
For `Cn1c2c(c3ccccc31)C(C#N)C(C)(C)NC2=O` (stereo not shown), the ΔTm was -0.1 °C (thermal stability, DSF; 10 µM).
With `Nc1c(C(=O)NCc2ccc(C(=O)NCCCC3CCCCC3)cc2)cnn1-c1ccccc1` the remaining binding was 100% (cell-free assay, competition with immobilised ligand; 0.1 µM).
For `CS(=O)(=O)Nc1cccc(-c2csc(NC(=O)CSc3nc4nccnc4c(=O)n3CCc3ccccc3)n2)c1`, the inhibition was -1% (enzyme activity, inhibitor; 10 µM).
For `CCCCN(CCCC)C(=O)CN1C[C@H](c2cc(OC)c3c(c2)OCO3)[C@@H](C(=O)O)[C@@H]1CC(C)(C)CCC`, the remaining binding was 69.7% (cell-free assay, competition with immobilised ligand; 1 µM).
The ΔTm of `N#CC1c2c([nH]c3c(Cl)c(Cl)ccc23)C(=O)NC12CCCCC2` (racemic) is reported as -0.8 °C (thermal stability, DSF; 10 µM).
The remaining binding of `Cn1cc(Cl)c2c(Oc3c(F)cc(Nc4cc(Cl)nc(N)n4)cc3F)ccnc21` is reported as 100% (cell-free assay, competition with immobilised ligand; 0.1 µM).
For `COc1cc2ncnc(Nc3ccc(Oc4ccccc4)c(C)c3C)c2cc1OC`, the inhibition was -7% (enzyme activity, inhibitor; 1 µM).
